# PHOSPHO1 inh – PubChem AID 1565; inhibition, % at 13.3 µM; recombinant PHOSPHO1, absorbance phosphatase assay; 1.1% of 290,000 active; in the data active = inhibition above about 60%
# KCNQ1 inh – inhibitors of human KCNQ1 channel, primary screen, cell-based, thallium flux, high-throughput. B-score at 10 µM. AID 2642, 2010. CHO-K1 KCNQ1, FluxOR thallium flux fluorescence; stronger effect = higher value. 1.3% of 310,000 active;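 active = compounds whose thallium flux B-score, printed positive for inhibition, exceeds three library SD while starting fluorescence stays within three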;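 note: channel opened by potassium depolarization with thallium stimulus after 20 min compound exposure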
# KCNQ1 act – potentiators or activators of KCNQ1 channel, primary screen, cell-based, thallium flux, high-throughput; Potassium voltage-gated channel subfamily KQT member 1 (Homo sapiens), P51787; CHO-K1 KCNQ1, thallium flux FluxOR fluorescence; stronger effect = higher value; B-score at 10 µM; 0.35% of 310,000 active; AID 2648, 2010;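 active = fluorescence ratio B-score, a plate-corrected score, at least three library SD, with initial intensity B-score within 5 SD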
#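 Test system: CHO-K1 cells stably expressing KCNQ1 / Medium: assay buffer / Also added: depolarizing K+/Tl+ stimulus, K2SO4 and Tl2SO4 each 12.5 mM in 5x stock / Incubation: 90 min dye loading and 20 min compound exposure, both at room temperature / Signal: thallium influx via FluxOR fluorescence, kinetic imaging / Evaluation: B score of baseline-normalized fluorescence ratio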
# KCNK3 inh – human KCNK3 channel inhibitors, primary screen, CHO cells, FluxOR thallium flux, B-score | B-score at 10 µM | 0.84% of 340,000 active | Potassium channel subfamily K member 3 (Homo sapiens), O14649 | FluxOR fluorescence; stronger effect = lower value;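 active = B-score under library mean minus 4 SD, starting fluorescence ratio at most library mean plus 5 SD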;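 note: more negative B-score means stronger inhibition of thallium flux through KCNK3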
# KCNK9 inh – KCNK9 potassium channel inhibitors, primary screen, HEK293 cells, thallium flux; Potassium channel subfamily K member 9 (Homo sapiens), Q9NPC2; FluxOR thallium flux fluorescence; stronger effect = lower value; B-score at 10 µM; 1.2% of 310,000 active; AID 488922, 2010;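 active = ratio B-score over 3 SD below the library mean, with starting fluorescence within 5 SD of its mean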;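 note: negative B-score means less thallium flux so channel inhibition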
# hERG protect – hERG rescue from dofetilide block, primary screen, cell-based, CHO-hERG, FluxOR thallium flux, dofetilide IC70; activation (rescue from dofetilide block), less the hit threshold, % at 10 µM; dofetilide IC70 present; Voltage-gated inwardly rectifying potassium channel KCNH2 (Homo sapiens), Q12809; 0.51% of 310,000 active;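 active = activation above the mean of controls blocked by dofetilide plus 5 SD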;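 note: thallium influx through hERG after potassium depolarization seen as dye fluorescence rise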
# KCNQ1 block val – KCNQ1 potassium channel inhibitors, confirmation, cell-based, Tl flux, duplicate | shares compounds with KCNQ1 inh | KCNQ1 cell line, FluxOR thallium flux fluorescence | inhibition, % at 10 µM | 93% of 1,600 active;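 active = primary screen active, with duplicate mean exceeding buffer control mean plus 3 SD of buffer wells, cut at about 28% in these data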
# CHO Tl flux – thallium flux effects in parental CHO cells, counter-screen for KCNQ1 inhibitor project, cell-based, Tl flux. shares compounds with KCNQ1 inh. parental CHO-K1, FluxOR thallium flux fluorescence ratio; stronger effect = lower value; zero means no signal rise above baseline. fluorescence ratio (Tl flux) at 10 µM. 21% of 1,600 active. AID 588366, 2011;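 active = mean of duplicate thallium-flux fluorescence ratios in parental host cells more than 5 SD below the buffer control mean, cut at about 0.38 in these data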;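 note: ratio is peak minus minimum fluorescence divided by baseline fluorescence; actives read low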
# KCNQ1 ephys val – KCNQ1 channel inhibitors, confirmation, orthogonal assay, cell-based, automated electrophysiology. calls only at 10 µM. shares compounds with KCNQ1 inh. KCNQ1-CHO cells, automated patch clamp current. AID 624120, 2012. 20% of 490 active;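 active = KCNQ1 current drop exceeding 3 SD of negative control wells, seen in both duplicate runs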;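 note: steady state current during a 2 s step from -80 to +40 mV; negative values mean current inhibition and positive values mean potentiation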
# KCNQ2 spec – KCNQ2 channel inhibition, selectivity assay for KCNQ1 inhibitor project, cell-based; shares compounds with KCNQ1 inh; KCNQ2 cells, FluxOR thallium flux fluorescence; inhibition, % at 10 µM; 71% of 1,600 active; AID 651746, 2012;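 active = mean percent inhibition of the KCNQ2 thallium signal more than 5 SD above the buffer-only control wells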;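 note: KCNQ2 expressed in CHO cells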
# KCNQ1-KCNE1 inh – KCNQ1/KCNE1 channel inhibition, selectivity assay for KCNQ1 inhibitor project, CHO-K1 cells, thallium flux, FluxOR | shares compounds with KCNQ1 inh | FluxOR thallium flux fluorescence | inhibition, % at 10 µM | 77% of 1,600 active;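 active = mean percent inhibition of duplicate wells above the buffer-only control mean plus 3 SD of those controls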
# Target sequence (P51787 whole entry, looked up): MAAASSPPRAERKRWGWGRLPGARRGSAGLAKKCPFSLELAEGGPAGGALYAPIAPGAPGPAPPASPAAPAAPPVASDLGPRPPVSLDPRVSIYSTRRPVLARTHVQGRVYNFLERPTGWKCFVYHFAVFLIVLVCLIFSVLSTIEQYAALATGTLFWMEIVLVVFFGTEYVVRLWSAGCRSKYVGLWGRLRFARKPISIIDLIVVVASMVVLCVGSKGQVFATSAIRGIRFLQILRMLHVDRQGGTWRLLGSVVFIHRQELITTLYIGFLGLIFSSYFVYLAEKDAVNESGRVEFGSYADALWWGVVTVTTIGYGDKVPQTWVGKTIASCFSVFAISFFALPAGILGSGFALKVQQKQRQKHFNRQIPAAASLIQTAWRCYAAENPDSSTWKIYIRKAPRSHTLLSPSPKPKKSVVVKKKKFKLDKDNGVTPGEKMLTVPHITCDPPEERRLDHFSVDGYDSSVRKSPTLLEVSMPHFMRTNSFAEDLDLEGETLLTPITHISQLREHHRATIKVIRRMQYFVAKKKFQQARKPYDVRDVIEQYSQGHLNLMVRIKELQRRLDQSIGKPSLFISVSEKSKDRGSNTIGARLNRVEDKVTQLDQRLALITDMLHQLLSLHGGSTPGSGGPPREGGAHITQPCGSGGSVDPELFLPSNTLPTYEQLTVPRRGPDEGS
# A number is an active result; 0 = inactive; - = not tested or not shown; + = active, no number. An excerpt weighted towards active compounds, which were near 4% of everything screened.
SMILES,PHOSPHO1 inh,KCNQ1 inh,KCNQ1 act,KCNK3 inh,KCNK9 inh,hERG protect,KCNQ1 block val,CHO Tl flux,KCNQ2 spec,KCNQ1-KCNE1 inh,others
Cc1ccc(SCCNS(=O)(=O)c2ccc(F)cc2)cc1,0,7,0,0,0,0,47.0,0,62.0%,50.5%,
Cc1ccc(C(=O)C[n+]2ccc(-c3nnc4n3CCC4)cc2)cc1,0,0,0,0,0,0,-,-,-,-,
CN(C(=O)COC(=O)CNC(=O)C1CCCCC1)c1ccccc1,-,-,-,0,-,-,-,-,-,-,
Cc1ccc(S(=O)(=O)N2CCN(c3ncnc4scc(-c5ccccc5)c34)CC2)cc1,-,-,-,0,-,-,-,-,-,-,
COc1ccc(-c2csc3ncnc(N4CCN(S(=O)(=O)c5ccc(C(C)=O)cc5)CC4)c23)cc1,-,8,0,0,0,0,67.0,0,89.3%,36.5%,
O=C(NCc1ccco1)C1CCCN1C(=O)Nc1cccc(Cl)c1 (stereo unspecified),0,0,0,0,0,0,-,-,-,-,
O=C(c1ccc2nc[nH]c2c1)N1CCN(c2ncc(C(F)(F)F)cc2Cl)CC1,0,8,0,0,0,0,0,0,0,0,
COc1ccc(CCNc2ncnc3sccc23)cc1OC,0,9,0,0,0,0,84.0,0,68.3%,37.0%,
COc1ccc(/C=N/NC(=O)CC#N)cc1Oc1nc(Cl)ncc1F,0,0,0,0,0,0,-,-,-,-,
c1ccc(-c2noc(CSc3nnnn3-c3ccccc3)n2)cc1,0,6,0,0,0,0,60,0,62%,74%,
COc1ccc2[nH]c3c(N4CCN(Cc5ccc6c(c5)OCO6)CC4)ncnc3c2c1,0,0,0,0,0,0,-,-,-,-,
O=c1c2c(nc3n1CCCCC3)-c1ccccc1CC21CCCC1,0,8,0,0,0,0,122,0,115%,150%,KCNQ1 ephys val=0
CN(C)C=Nc1c(Br)cc(Br)c2nonc12,0,7,0,0,0,0,174,0.21,0,0,
Cc1cc(C(=O)OCC(=O)NCCCN2CCCC2=O)c2ccccc2n1,0,11,0,0,0,0,0,0,0,73.0%,
COc1ccccc1N1C(=O)c2cccc3c(N(C)CCO)ccc(c23)C1=O,0,7,0,0,0,0,100.0,0.268,0,0,
CCc1ccc(NC(=O)c2cnc(N3CCN(c4ccccn4)CC3)c3ccccc23)cc1,0,8,0,0,0,0,89.0,0.374,104.0%,141.0%,
COc1ccccc1OCCn1cc(C(=O)C(C)C)c2ccccc21,0,0,0,0,0,0,-,-,-,-,
Cc1ccc(S(=O)(=O)N(CC(=O)N=Nc2c(O)[nH]c3ccccc23)c2cccc(C)c2)cc1,0,7,0,0,0,0,76.5,0,80.3%,129.5%,
CCC1=NN2C(=N)/C(=C\c3cccn3-c3ccc(C)c(C)c3)C(=O)N=C2S1,0,0,0,0,0,0,-,-,-,-,
CC(=O)OCCNc1cc(N2CCN(C)CC2)c2noc3c2c1C(=O)c1ccccc1-3,0,-,-,0,-,-,-,-,-,-,
O=[N+]([O-])c1ccc(/C=C/c2ccc3cccc([N+](=O)[O-])c3n2)cc1,0,0,0,0,0,0,-,-,-,-,
C=CCNC(=S)Nc1ccc(OC(F)F)c(Cl)c1,0,9,0,0,0,0,0,0,61.0%,0,
O=C(c1cc(COc2cccc(C(F)(F)F)c2)on1)N1CCC(c2ccncc2)CC1,0,12,0,0,0,0,128,0,80%,106%,KCNQ1 ephys val=0
O=S(=O)(Nc1nc2ccccc2nc1Cl)c1cccc(C(F)(F)F)c1,0,7,0,0,0,0,42,0,63%,34%,
COCCn1c(SCC(=O)N(C)c2c(N)n(Cc3ccccc3)c(=O)[nH]c2=O)nnc1-c1cccc(C)c1,-,0,0,0,0,0,-,-,-,-,
SMILES,PHOSPHO1 inh,KCNQ1 inh,KCNQ1 act,KCNK3 inh,KCNK9 inh,hERG protect,KCNQ1 block val,CHO Tl flux,KCNQ2 spec,KCNQ1-KCNE1 inh,others
COC(=O)c1ccc([C@H](NC(=O)c2ccco2)[C@]2(C)C[C@H]2C2CCCCC2)cc1,-,6,0,0,0,0,122.5,0.345,106.7%,167.5%,
O=C(OCC(=O)N1CCCC1)c1c2c(nc3ccccc13)CCCCC2,0,0,0,0,0,0,-,-,-,-,
COc1cc(NC(=O)CSCc2cnn(-c3ccccc3)c2-n2cccc2)cc(OC)c1,0,0,0,0,0,0,-,-,-,-,
CN(C)c1ccc(N=Nc2ccccc2C(=O)OCC(=O)N(C)c2ccccc2)cc1,0,8,0,0,0,0,99,0,93%,121%,KCNQ1 ephys val=0
Cc1cc(=O)n2nc(N3CCC(C(=O)N4CCN(c5ccccc5)CC4)CC3)sc2n1,0,0,0,0,0,0,-,-,-,-,
c1ccc2c(c1)ncn2CCCCOc1ccc2c(c1)CCC2,0,7,0,0,0,0,118.5,0,91.0%,82.5%,KCNQ1 ephys val=0
CNC(=S)Nc1ccc(C23CC4CC(CC(C4)C2)C3)cc1,0,7,0,0,0,0,74.0,0,65.0%,90.0%,
CCOc1ccc(NC(=O)Nc2ccc(NC(C)=O)cc2)cc1,0,0,0,0,0,0,-,-,-,-,
CN(C)S(=O)(=O)c1ccc(Cl)c(NC(=O)COC(=O)c2cc(-c3ccccc3)nc3ccccc23)c1,0,6,0,0,0,0,60,0,74%,74%,

# High-throughput results (PubChem)
